The structures appear in SMILES notation. Calls of active or inactive are those of the source. The rule behind the calls is not given here.

Data on 8 compounds can be found in ChEMBL document CHEMBL5107970, “Synthesis of a fluorinated pyronin that enables blue light to rapidly depolarize mitochondria” (RSC Med Chem, 2022).

In data set [1] the test system is HeLa. In words: Induction of reactive oxygen species generation in human HeLa cells assessed as increase in ROS level at 20 uM incubated for 1 hr in presence of dihydroethidium by confocal microscopy. The class given is functional, cell-based. In outline:
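HeLa cells were seeded at 20,000 per well in chambered coverslips and grown 16 h before treatment at 37 °C. Dihydroethidium (5 µM) was then added for 1 h, and cells were washed twice with complete medium. Confocal imaging followed. Ethidium signal was quantified as mean fluorescence in regions of interest drawn around nuclei.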

A short description of data set [2]: Cytotoxicity against human HeLa cells assessed as reduction in cell viability incubated for 48 hrs by flow cytometry. The class given is toxicity, cell-based.
Data set [3] is described as follows: Stability in human Jurkat lymphocytes assessed as half life in mitochondria at 10 uM incubated for 1 hrs by flow cytometry. The class given is ADME. Background: In flow cytometry, cells or beads pass a laser one at a time.
Data set [4] in a line: Cytotoxicity against human Jurkat cells assessed as reduction in cell viability incubated for 48 hrs by flow cytometry. The class given is toxicity, cell-based.
A short description of data set [5]: Stability of the compound assessed as bovine serum albumin mediated drug degradation at 10 uM incubated for 1 hrs by fluorescence spectroscopy. It counts as ADME. The note with it: cattle.
For data set [6], the system named is HeLa. The experiment in a line: Induction of reactive oxygen species generation in human HeLa cells assessed as increase in ROS level at 2 uM incubated for 1 hr in presence of dihydroethidium by confocal microscopy. The class given is functional, cell-based. In outline: (§1)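 HeLa cells seeded 20,000/well and grown 16 h. Pyronin 2 μM for 1 h at 37 °C, then DHE 5 μM for 1 h, then two washes with complete medium. Irradiation was 488 nm laser scanning at 25% power. ROIs drawn around nuclei to give mean ethidium fluorescence. Antimycin A 20 μM served as positive control; DHE-only cells were irradiated 1 or 2 min.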

Data set [7] concerns HeLa. In words: Induction of reactive oxygen species generation in human HeLa cells assessed as fold increase in ROS level by measuring nuclear fluorescence at 2 uM incubated for 60 mins followed by blue-light irradiation for 1 mins in presence of dihydroethidium by confocal microscopy. The settings on record: time 61 min, 1.017 h. It counts as functional. The procedure, abridged: as §1

Data set [8] relates to HeLa. In words: Induction of mitochondrial membrane potential depolarization in human HeLa cells assessed as diffuse fluorescence from mitochondria to cytoplasm and nucleus at 10 uM incubated for 1 hrs in presence of blue-light irradiation by MitoTracker Deep red and LysoTracker red staining based confocal laser scanning microscopy. It counts as functional, cell-based. The procedure, abridged:
(§2)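 Live HeLa cells seeded 20,000/well and grown 24 h, then loaded with probe 10 μM for 1 h at 37 °C (0.1% DMSO). Then either irradiated at 488 nm for 60 s or given CCCP 10 μM for 5 min. Unwashed cells imaged by confocal (Ex. 488 nm, Em. 500–600 nm) and DIC.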

In data set [9] the test system is HeLa. In words: Induction of mitochondrial membrane potential depolarization in human HeLa cells assessed as fluorescence in nucleoli at 10 uM incubated for 60 mins followed by blue-light irradiation for 60 sec by MitoTracker Deep Red staining based confocal laser scanning microscopy. The class given is functional, cell-based. The settings on record: time 61.0 min. The procedure, abridged: as §2

The nature of data set [10]: Stability of compound in ethanol at 5 uM incubated for 1 hrs by fluorescence spectroscopy. It counts as physicochemical.
The nature of data set [11]: Drug distribution in human HeLa cells assessed as fluorescence in mitochondria at 2 uM incubated for 1 hrs by confocal laser scanning microscopy. The class given is ADME.
The subject of data set [12] is HeLa. In words: Induction of reactive oxygen species generation in human HeLa cells assessed as fold increase in ROS level by measuring nuclear fluorescence at 2 uM incubated for 60 mins followed by blue-light irradiation for 2 mins by confocal microscopy. It counts as functional. The settings on record: time 62 min, 1.033 h. In outline: as §1
The nature of data set [13]: Drug distribution in human HeLa cells assessed as fluorescence in mitochondria at 10 uM incubated for 1 to 3 hrs by MitoTracker Deep Red staining based confocal laser scanning microscopy. The class given is ADME. The note with it: time 1-3 hrs. In outline:
(§3)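 HeLa cells seeded 20,000/well on chambered coverslips and grown 24 h. Compound diluted 1,000-fold from DMSO stock into complete medium (0.1% DMSO) and given at 37 °C, then co-imaged with MitoTracker Deep Red or LysoTracker Red. Live-cell confocal imaging with 63X oil objective, without washing.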

The target in a further data set is Albumin (Bos taurus, UniProt P02769). The experiment in a line: Stability of the compound assessed as bovine serum albumin mediated drug degradation at 10 uM incubated for 1 hrs followed by blue-light irradiation for 10 mins by fluorescence spectroscopy. It counts as ADME. The note with it: cattle, 1.167 h, time 70 min.
Data set [14] deals with HeLa. In words: Induction of mitochondrial membrane potential depolarization in human HeLa cells assessed as fluorescence in nucleoli at 10 uM preincubated for 60 mins followed by CCCP treatment and measured after 5 mins by MitoTracker Deep Red and LysoTracker red staining based confocal laser scanning microscopy. The class given is functional, cell-based. The settings on record: time 65.0 min. The procedure, abridged:
as §2

Data set [15] in a line: Drug distribution in human HeLa cells assessed as fluorescence in lysosome at 10 uM incubated for 1 to 3 hrs by LysoTracker red staining based confocal laser scanning microscopy. The note with it: time 1-3 hrs. The class given is ADME, cell-based. In outline: as §3

Sequence of Albumin (P02769 whole entry): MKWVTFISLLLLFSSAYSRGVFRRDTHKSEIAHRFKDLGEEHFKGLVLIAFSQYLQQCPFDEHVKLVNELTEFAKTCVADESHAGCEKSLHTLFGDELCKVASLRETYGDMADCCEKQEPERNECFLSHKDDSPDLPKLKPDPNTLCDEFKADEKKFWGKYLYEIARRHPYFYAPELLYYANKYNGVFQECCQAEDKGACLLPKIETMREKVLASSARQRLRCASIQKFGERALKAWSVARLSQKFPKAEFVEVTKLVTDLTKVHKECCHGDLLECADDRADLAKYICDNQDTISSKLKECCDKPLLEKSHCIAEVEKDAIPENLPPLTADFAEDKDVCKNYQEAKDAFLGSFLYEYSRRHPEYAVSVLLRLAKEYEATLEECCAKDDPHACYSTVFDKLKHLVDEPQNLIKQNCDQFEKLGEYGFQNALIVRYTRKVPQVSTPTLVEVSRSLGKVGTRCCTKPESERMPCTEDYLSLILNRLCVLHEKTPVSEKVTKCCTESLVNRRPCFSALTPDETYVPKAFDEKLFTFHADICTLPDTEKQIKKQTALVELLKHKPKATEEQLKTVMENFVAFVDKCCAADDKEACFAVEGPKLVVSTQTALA

`CCCCCC[C@H]1C(=O)O[C@H](C)[C@H](NC(=O)c2cccc(NC=O)c2O)C(=O)O[C@@H](C)[C@@H]1OC(=O)CC(C)C`: the outcome in the data set on HeLa [1] was Active.

Broadly, the IC50 is the concentration needed to halve the response being measured. For orientation: half-life means how long it takes for the measured level to halve. In the case of `CCN(CC)c1cc2oc3cc(N(CC)CC)c(F)cc3c(=O)c2cc1F`, the IC50 at 48 h was 51 µM in data set [2] and 17 µM in data set [4]. Besides, the half-life at 10 µM in [3] is 5 min.

Consider `CCN(CC)c1cc2oc3cc(=[N+](CC)CC)c(F)cc-3cc2cc1F.O=C([O-])C(F)(F)F`, for which the values for the Stability entry (in [5]; in data set [10]; at Albumin) were “Unstable”, “Stable” and “Unstable”, respectively. The result in the data set on HeLa [6], in the data set with HeLa [8], in the data set with HeLa [9] and with HeLa [14] was Active. Besides, the “fold change (FC)” value is on record as 1.5 in the data set with HeLa [7] and 2.7 with HeLa [12]. In addition, the IC50 at 48 h stood at 9 µM in data set [2] and 1 µM in data set [4]. Besides, in [11], the result was Active. For the same compound, the half-life at 10 µM in data set [3] is 12 min. In addition, the Drug uptake entry in data set [13] is on record as “Active”.

For the compound `CCN(CC)c1ccc2cc3ccc(N(CC)CC)cc3[o+]c2c1.[Cl-]`, the outcome in the data set on HeLa [6] was Active. In addition, the half-inhibitory concentration (IC50) at 48 h worked out at 2 µM in [2] and 0.1 µM in data set [4]. For the same compound, in data set [10], the Stability result is reported as “Stable”. Moreover, the outcome in data set [11] was Active. Further, the half-life at 10 µM in data set [3] is 6 min.

In the case of `COC(=O)c1ccccc1-c1c2ccc(=N)cc-2oc2cc(N)ccc12.Cl` [RHODAMINE123], in data set [3], the half-life at 10 µM is above 1000 min.

`CCNc1c2cc(F)c(=[N+](CC)CC)cc-2oc2cc(N(CC)CC)c(F)cc12.O=C([O-])C(F)(F)F`: the Drug uptake entry in data set [15] and in data set [13] was “Active” throughout. Moreover, the results for the IC50 at 48 h in data set [2] and in data set [4] were 3 µM and 0.8 µM, respectively. For the same compound, the half-life at 10 µM in data set [3] came to 60 min.

On to `O=C([O-])C(F)(F)F.c1cc(=[N+]2CCC2)cc2oc3cc(N4CCC4)ccc3cc1-2`, for which the figures for the half-inhibitory concentration (IC50) at 48 h in [2] and in [4] were 3 µM and 0.2 µM, respectively. Besides, in [10], the Stability result was “Stable”. For the same compound, the half-life at 10 µM in data set [3] was 30 min. In addition, the Drug uptake result in data set [13] is “Active”.

Turning to `Fc1cc2cc3cc(F)c(=[N+]4CCC4)cc-3oc2cc1N1CCC1.O=C([O-])C(F)(F)F`, the IC50 at 48 h in data set [2] is 15 µM; in data set [4] it was 0.9 µM. The Stability result in data set [10] is given as “Stable”. The half-life at 10 µM in [3] came to 15 min.
